Experimental data taken from ChEMBL document CHEMBL1127790, “Photodynamic antitumor agents: beta-methoxyethyl groups give access to functionalized porphycenes and enhance cellular uptake and activity” (J Med Chem, 1994).

Key:
[1] = species on record: Mus musculus; assay: Tested for phototoxic activity of compound on SSK2 cultivated murine fibrosarcoma cells; format: ADME, cell-based; conditions: light or radiation study, read-out: LD50 (the source's name)
Summary of the method: (§1)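 SSK2 murine fibrosarcoma cells (C3H origin), 3 × 10^5 cells/dish after 18 h attachment, incubated 4 h at 37 °C/5% CO2 with sensitizer in DPPC liposomes (DPPC/sensitizer 100:1) diluted in MEM. Cells washed, irradiated in PBS with laser light at 20 mW/cm2 for 250 s (5 J/cm2), then kept 18 h in MEM/10% FCS. Viability by trypan blue exclusion, as percent of MEM-only controls, ≥5 dishes per point. LD50 in incubation medium by probit analysis.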

[2] = species on record: Mus musculus; assay: Cellular uptake kinetics of Porphycenes saturation cell level (cs)in SSK2 murine fibrosarcoma cells; format: ADME
Summary of the method: (§2)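 Murine fibrosarcoma cells (SSK2, C3H mouse-derived; MEM/5% FCS, 37 °C, 5% CO2), 2.5 × 10^5 plated and grown 18 h. Then 2 µM porphycene in DOPC liposomes diluted in MEM, incubated at 37 °C for varying times. Cells washed, trypsinized, counted, pelleted. Extraction with methanol then acetonitrile containing diphenylanthracene internal standard. Fluorescence read at ex 370 nm against calibration plots. Saturation level from monoexponential fit.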

[3] = Cellular uptake kinetics of Porphycenes saturation cell level (cs); format: ADME; summary of the method: as §2
[4] = species on record: Mus musculus; assay: Tested for phototoxic activity of compound on SSK3 cultivated murine fibrosarcoma cells; format: ADME, cell-based; conditions: light or radiation study, read-out: LD50 (the source's name)
[5] = species on record: Mus musculus; assay: Cellular uptake kinetics of Porphycenes saturation cell level (cs) in SSK2 murine fibrosarcoma cells; format: ADME; summary of the method: as §2
[6] = (§3) Tested for Photodynamic activity of Sensitizers, lethal dose concentration in incubation media as obtained by probit analysis of SSK3 fibrosarcoma cells; format: ADME; conditions: Mus musculus, light or radiation study; read-out: LD50 (the source's name); summary of the method: as §1
[7] = species on record: Mus musculus; assay: Tested for Photodynamic activity of Sensitizers for cultivated SSK2 cells; format: ADME, cell-based; conditions: read-out: LD50 (the source's name); summary of the method: as §1
[8] = species on record: Mus musculus; assay: Cellular uptake kinetics of Porphycenes saturation cell level (cs) in SSK3 murine fibrosarcoma cells; format: ADME; summary of the method: as §2
[9] = species on record: Mus musculus; assay: as §3; format: ADME, cell-based; conditions: in vivo, read-out: LD50 (the source's name); summary of the method: as §1

Question: Which CC50 [1] does the source give for `COCCC1=Cc2nc1ccc1[nH]c(cc1CCOC)c1nc(ccc3[nH]c2cc3CCOC)C(CCOC)=C1` here?
Answer: 8.5 nM

Question: And the Cell saturation [2]?
Answer: 9.3 pM (10e5·cells)-1

Question: Which CC50 [1] does the source give for `COCCC1=Cc2nc1ccc1[nH]c(cc1CCOC)c1nc(ccc3[nH]c2cc3CCOC)C(CCO)=C1` here?
Answer: 90 nM

Question: And the Cell saturation [3]?
Answer: 9.3 pM (10e5*cells)-1

Question: What about the CC50 [4] of the same compound?
Answer: 9.1 nM

Question: For `CCCC1=Cc2nc1ccc1[nH]c(cc1CCC)c1nc(ccc3[nH]c2cc3CCC)C(CCC)=C1`, which Cell saturation [5] is on record?
Answer: 1.5 pM (10e5*cells)-1

Question: What does the source list for `CCCC1=Cc2nc1ccc1[nH]c(cc1CCC)c1nc(c(OC(C)=O)cc3[nH]c2cc3CCC)C(CCC)=C1`?
Answer: CC50 [1]: 110 nM; Cell saturation [5]: 1.2 pM (10e5*cells)-1

Question: For `COCCC1=Cc2nc1ccc1[nH]c(c3nc(ccc4[nH]c2cc4CCOC)C(CCOC)=C3)c2c(C(=O)OC)c(C(=O)O)ccc12`, which Cell saturation [3] is on record?
Answer: 7.3 pM (10e5*cells)-1

Question: And the CC50 [6]?
Answer: 13 nM

Question: And the CC50 [7]?
Answer: 130 nM

Question: For `CCCC1=Cc2nc1ccc1[nH]c(cc1CCO)c1nc(ccc3[nH]c2cc3CCC)C(CCO)=C1`, which Cell saturation [8] is on record?
Answer: 26 pM (10e5*cells)-1

Question: For `C=CC1=C(C)c2cc3[nH]c(cc4nc(cc5[nH]c(cc1n2)c(C)c5CCC(=O)O)C(CCC(=O)O)=C4C)c(C)c3C=C` [PROTOPORPHYRIN DISODIUM], which CC50 [9] is on record?
Answer: 1900 nM

Question: And the CC50 [7]?
Answer: 19000 nM

Question: For `CCCC1=Cc2nc1ccc1[nH]c(cc1CCOC)c1nc(ccc3[nH]c2cc3CCC)C(CCOC)=C1`, which Cell saturation [8] is on record?
Answer: 14 pM (10e5*cells)-1
